Source: PubChem (several laboratories)
PglD inh: inhibitors of Campylobacter jejuni PglD acetyltransferase; purified PglD enzyme, DTNB colorimetric CoA detection; inhibition, % at 12.5 µM; AID 602405; actives 0.098% (n = 360,000); in the data active = inhibition above about 16%, passing the limit was not always enough
VIM-2 inhibitor: inhibitors of Pseudomonas aeruginosa VIM-2 metallo-beta-lactamase | inhibition, % at 5.6 µM | AID 1527 | purified VIM-2, nitrocefin hydrolysis, epi-absorbance fluorescence | actives 0.89% (n = 290,000);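 active = inhibition above the mean of all tested compounds plus 3 SD, cutoff set per screening run, cut at about 7.5% in these data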;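 also: red hydrolysis product quenches plate fluorescence so inhibitors raise well fluorescence; 0% = enzyme with DMSO and 100% = DMSO without enzyme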
IMP-1 inhibitor: blocks Pseudomonas aeruginosa IMP-1 metallo-beta-lactamase; inhibition, % at 5.6 µM; purified IMP-1, nitrocefin hydrolysis, epi-absorbance fluorescence; actives 0.45% (n = 290,000);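 active = inhibition above the mean plus 3 SD of all compounds in the same screening run, cut at about 4.5% in these data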;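 also: 0% = IMP-1 with DMSO and 100% = DMSO wells lacking enzyme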
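System: purified IMP-1 / Input: IMP-1 dispensed at 0.2 nM / Medium: 50 mM HEPES pH 7.1, 50 µM ZnSO4, 0.05% Brij 35 / Timing: 15 min enzyme–compound preincubation, then 25 min nitrocefin reaction, 25 °C / Technique: plate fluorescence quenching by hydrolysis product, ex 480/em 530 nm / Repeats: singlicate testing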
PvdQ inh: blocks Pseudomonas aeruginosa PvdQ acylase activity | purified PvdQ acylase, fluorescence plate reader | inhibition, % at 10 µM | actives 0.063% (n = 340,000); in the data active = inhibition above about 30%, passing the limit was not always enough;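 also: 0% = vehicle neutral wells and 100% = reference inhibitor wells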
ERp5 inh: ERp5 (human) disulfide isomerase inhibition; ERp5 insulin aggregation, absorbance 650 nm, 90 min; inhibition, % at 9.99 µM; AID 651711; actives 0.05% (n = 350,000); Q15084;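 active = mean replicate inhibition above about 25%, with every replicate also reaching it, limit read from the data, passing the limit was not always enough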
Target sequence (Q15084 whole entry, looked up): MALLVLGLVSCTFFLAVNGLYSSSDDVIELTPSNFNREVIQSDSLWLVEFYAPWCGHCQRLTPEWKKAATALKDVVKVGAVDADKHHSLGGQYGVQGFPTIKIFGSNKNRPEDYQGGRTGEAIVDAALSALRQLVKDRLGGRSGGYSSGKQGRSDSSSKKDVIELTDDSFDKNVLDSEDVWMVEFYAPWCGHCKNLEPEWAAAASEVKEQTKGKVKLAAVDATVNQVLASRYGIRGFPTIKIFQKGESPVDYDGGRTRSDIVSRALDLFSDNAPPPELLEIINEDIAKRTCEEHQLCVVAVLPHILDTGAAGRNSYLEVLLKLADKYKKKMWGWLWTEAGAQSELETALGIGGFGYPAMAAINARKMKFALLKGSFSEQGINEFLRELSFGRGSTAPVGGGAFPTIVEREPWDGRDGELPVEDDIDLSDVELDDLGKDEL
PDI inh: inhibitors of human protein disulfide isomerase. P07237. inhibition, % at 10 µM. actives 0.052% (n = 350,000). PDI insulin aggregation turbidity, A650, 90 min;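 active = mean inhibition across replicates of 30% or more, whatever share of single replicates reach that level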
PglD inh SP: blocks Campylobacter jejuni PglD acetyltransferase activity | shares compounds with PglD inh | Purified C. jejuni PglD, DTNB absorbance 412 nm | inhibition, % at 20 µM | AID 743156 | 320 tested, under 10 active;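 active = mean inhibition across replicates of at least 20% with every single replicate also at 20% or more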;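 also: initial rate of CoA release by acetyl transfer from AcCoA to the UDP-4-amino sugar; 0% = median of neutral control wells and 100% = median of positive control wells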
* = called active by the depositor. Hits are enriched below; roughly 1% of the tested compounds scored in any of these assays.

How did Cc1cccc(C(=O)Nc2ccc(NC(=O)c3cccc(C)c3)cc2)c1 do in these assays?
PglD inh: -1; ERp5 inh: 2; PDI inh: 5

How did COc1ccc(/C=C(/NC(=O)c2ccccc2)C(=O)N2CCCC2)cc1 do in these assays?
PglD inh: 58*; VIM-2 inhibitor: -2; IMP-1 inhibitor: -4; PvdQ inh: -5; ERp5 inh: -4; PDI inh: 6; PglD inh SP: -7

How did CCOc1ccccc1NC(=S)N1CCC(c2nc3ccccc3o2)CC1 do in these assays?
PglD inh: 21*; VIM-2 inhibitor: -5; IMP-1 inhibitor: -3; PvdQ inh: -3; ERp5 inh: 4; PDI inh: -10; PglD inh SP: -1

How did C[C@H]1CN([C@@H](C)CO)C(=O)c2cc(C#CCN(C)C)cnc2O[C@H]1CN(C)Cc1ccc(F)cc1 do in these assays?
PglD inh: -1; ERp5 inh: 2

What do the screens show for `COc1cc(/C=N\NC(=O)c2ccc(C)nc2)ccc1OC(=O)c1cccc(F)c1`?
PglD inh: 29*; VIM-2 inhibitor: -2; IMP-1 inhibitor: -4; PvdQ inh: -9; ERp5 inh: -3; PDI inh: -14; PglD inh SP: -7

How did O=C(CSc1ccccc1)NCCc1ccc(F)cc1 do in these assays?
PglD inh: 76*; VIM-2 inhibitor: -3; IMP-1 inhibitor: -4; PvdQ inh: -2; ERp5 inh: 5; PDI inh: 1; PglD inh SP: -1

How did O=c1c2ccccc2oc2cc(Br)ccc12 do in these assays?
PglD inh: -5; PvdQ inh: -12; ERp5 inh: -1; PDI inh: 5

Results for O=C(C[C@@H]1CC[C@@H](NC(=O)Nc2ccc(C(F)(F)F)cc2)[C@@H](CO)O1)NCCN1CCCC1 ?
PglD inh: -3; ERp5 inh: -2

What do the screens show for `O=C(NCCC1=CCCCC1)c1cnsn1`?
PglD inh: 42*; VIM-2 inhibitor: -2; IMP-1 inhibitor: -5; PvdQ inh: -15; PDI inh: -11; PglD inh SP: -1

Results for Cn1cnnc1SCC(C)(C)NS(=O)(=O)c1ccc(Cl)cc1 ?
PglD inh: 29*; VIM-2 inhibitor: -1; IMP-1 inhibitor: -2; PvdQ inh: -10; ERp5 inh: -4; PDI inh: 0; PglD inh SP: inconclusive

Results for O=S(=O)(N[C@H]1CC[C@@H](CCn2cc(C3CC3)nn2)O[C@@H]1CO)c1ccc(Cl)cc1 ?
PglD inh: 5; ERp5 inh: 0

Results for CC(Oc1ccc2c(-c3ccccc3)cc(=O)oc2c1)C(=O)NCCCN1CCOCC1 (stereo unspecified) ?
PglD inh: 0; VIM-2 inhibitor: 0; IMP-1 inhibitor: -1; PvdQ inh: 1; ERp5 inh: 2; PDI inh: -3

Results for O=C(C[C@@H]1CC[C@@H]2[C@H](COC[C@@H](O)CN2CC2CCOCC2)O1)NCC1CC1 ?
PglD inh: -1; ERp5 inh: -6

How did CCOC(=O)N1CCN(C(=O)c2cccn3c(=O)c4c5c(sc4nc23)CCCC5)CC1 do in these assays?
VIM-2 inhibitor: -4; IMP-1 inhibitor: -3; PvdQ inh: -11; ERp5 inh: -6; PDI inh: 9

Results for COCc1nc2ccccc2n1CCOc1ccccc1OC ?
PglD inh: 24*; VIM-2 inhibitor: -5; IMP-1 inhibitor: -2; PvdQ inh: -8; PDI inh: 5; PglD inh SP: -1

How did CC(C(=O)Nc1ccc(Cl)cc1)N(C)Cc1cccs1 (stereo unspecified) do in these assays?
PglD inh: 23*; VIM-2 inhibitor: 0; IMP-1 inhibitor: 0; PvdQ inh: -9; ERp5 inh: 4; PDI inh: 9; PglD inh SP: -8

What do the screens show for `COc1ccc(CONS(=O)(=O)c2ccc(NC(C)=O)cc2)cc1Cl`?
PglD inh: 22*; VIM-2 inhibitor: 0; IMP-1 inhibitor: -1; PvdQ inh: -6; ERp5 inh: 5; PDI inh: -5; PglD inh SP: 3

Results for C[C@@H]1CCCCO[C@H](CN(C)Cc2ccccc2)[C@H](C)CN([C@@H](C)CO)C(=O)c2cc(NC(=O)Nc3ccc(F)cc3)ccc2O1 ?
PglD inh: -1; ERp5 inh: 3

How did COc1cccc(C#Cc2cnc3c(c2)C(=O)N([C@H](C)CO)C[C@@H](C)[C@H](CN(C)C)O3)c1 do in these assays?
PglD inh: 2; ERp5 inh: 5

What do the screens show for `CCS(=O)(=O)Nc1ccc2c(c1)C(=O)N(C)C[C@@H](OC)[C@@H](C)CN(CC1CCCCC1)[C@@H](C)CO2`?
PglD inh: 3; ERp5 inh: -5

What do the screens show for `COc1ccc(F)cc1S(=O)(=O)N1CCC(C(N)=O)CC1`?
PglD inh: 22*; VIM-2 inhibitor: -1; IMP-1 inhibitor: -6; PvdQ inh: -14; PDI inh: -2; PglD inh SP: -3

What do the screens show for `COC(=O)Nc1ccc(S(=O)(=O)Nc2cc(C(F)(F)F)c[nH]c2=O)cc1`?
PglD inh: 31*; VIM-2 inhibitor: -2; IMP-1 inhibitor: -5; PvdQ inh: -13; ERp5 inh: -1; PDI inh: 7; PglD inh SP: 1

Results for Cc1noc(C)c1NC(=O)N(C)C[C@@H]1Oc2ccc(NC(=O)C3CC3)cc2C(=O)N([C@@H](C)CO)C[C@H]1C ?
PglD inh: 2; ERp5 inh: 1

Results for C[C@H](CO)N1C[C@H](C)[C@@H](CN(C)Cc2ccc(F)cc2)Oc2ncc(-c3ccccc3F)cc2C1=O ?
PglD inh: 3; ERp5 inh: 0

How did Cc1ccc(C(=O)COC(=O)CCCC(=O)Nc2cc(C(F)(F)F)ccc2Cl)cc1C do in these assays?
PglD inh: 24*; VIM-2 inhibitor: -4; IMP-1 inhibitor: -5; PvdQ inh: -3; PDI inh: -3; PglD inh SP: 3

Results for O=C(NCC[C@H]1CC[C@H](NC(=O)C2CC2)[C@H](CO)O1)c1cnccn1 ?
PglD inh: -1; ERp5 inh: 0

What do the screens show for `Cc1ccc(Nc2nc(N)nc(CSc3ncccn3)n2)cc1`?
PglD inh: -8; VIM-2 inhibitor: -5; IMP-1 inhibitor: -2; PvdQ inh: 7; PDI inh: 19

How did COc1ccc2c(c1)C(=O)c1ccccc1CO2 do in these assays?
PglD inh: 40*; VIM-2 inhibitor: -2; IMP-1 inhibitor: -1; PvdQ inh: 3; PDI inh: 10; PglD inh SP: 2
